Test results taken from ChEMBL document CHEMBL2176900, “Design and synthesis of a novel series of bicyclic heterocycles as potent γ-secretase modulators” (J Med Chem, 2012).
Calls of active or inactive are those of the source. No cut-off for these calls is given here.

How the values were obtained:
Canis familiaris = test: Antialzheimer activity in beagle dog assessed as amyloid beta 38 level in cerebrospinal fluid at 20 mg/kg, po at 4 hrs by ELISA relative to control
Brain = test: Drug uptake in Sprague-Dawley rat brain at 10 mg/kg, po at 25 hrs by LC-MS/MS analysis; type: ADME, organism-based; set-up: dose 10 mg/kg, route oral; settings: in vivo, BLD = below limit of detection
In short: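 Overnight-fasted male Sprague–Dawley rats (180–220 g) were dosed 10 mg/kg by gastric intubation of a 5 mg/mL suspension in 0.5% methocellulose. Rats were anesthetized with isoflurane, CSF was taken from the cisterna magna, then they were decapitated. Brain compound levels were measured as in the mouse assay. n = 5.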

Mus musculus [1] = test: Inhibition of gamma-secretase in CD1 mouse assessed as total amyloid beta level in brain at 30 mg/kg, po at 4 hrs by ELISA relative to control; type: functional; set-up: scale not given: the % may be the effect or the level left
In short: (§1)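 Fasted male CD1 SPF mice were dosed orally at 10 or 30 mg/kg in 20% Captisol. Right hemisphere was homogenized in 0.4% DEA/50 mM NaCl and the high-speed supernatant neutralized. Aβtotal ELISA used N-terminal JRF/rAβ/2 capture, biotinylated 4G8 and streptavidin-peroxidase, then a fluorogenic substrate (ex 320/em 420 nm). Standards spanned 10000–0.3 pg/mL. Values are % change vs T = 0 h, n = 4.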

MDR1 = test: Apparent permeability from basal to apical side of pig LLCPK1 cells expressing MDR1; type: ADME, cell-based, Sus scrofa; settings: LLC-PK1
Mus musculus [2] = test: Antialzheimer activity in CD1 mouse assessed as amyloid beta 42 level in brain at 30 mg/kg, po at 48 hrs by ELISA relative to control; type: functional
In short: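 Male CD1 mice, fasted overnight, received a single 10 or 30 mg/kg oral dose. Brain was sampled at an added 48 h time point. The DEA-soluble brain fraction was neutralized and Aβ42 was measured by sandwich ELISA with fluorogenic read-out. Values are % versus vehicle.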

[3] = Plasma concentration in CD1 mouse at 10 mg/kg, po at 24 hrs by LC-MS/MS analysis; type: ADME, organism-based; set-up: dose 10 mg/kg, route oral
In short: (§2)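 Mice received a single 10 or 30 mg/kg oral dose. Plasma was sampled at several time points up to 48 h, with EDTA plasma obtained by centrifugation at 1900g, 10 min, 4 °C. Compound was quantified by LC-MS/MS, n = 4.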

[4] = Drug metabolism in rat liver microsomes at 1 uM after 15 mins by ion-trap mass spectrophotometry; type: ADME, Microsome; settings: read-out: Drug metabolism
[5] = Plasma concentration in CD1 mouse at 30 mg/kg, po at 24 hrs by LC-MS/MS analysis; type: ADME, organism-based; set-up: dose 30 mg/kg, route oral
In short: as §2

Rattus norvegicus [6] = test: Antialzheimer activity in Sprague-Dawley rat assessed as amyloid beta 42 level in CSF at 10 mg/kg, po at 7 hrs by ELISA relative to control; type: functional
In short: (§3)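 Male Sprague-Dawley rats (180-220 g), fasted overnight, were given 10 mg/kg by gastric intubation as a 5 mg/mL suspension in 0.5% methocellulose. At 2, 4, 7 and 25 h, 50 μL CSF was taken from the cisterna magna under isoflurane, then brain was collected. Aβ37/38/40/42 were measured by MesoScale Discovery sandwich immunoassays. Results are mean % change versus T = 0 h, n = 5.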

Rattus norvegicus [7] = test: Antialzheimer activity in Sprague-Dawley rat assessed as amyloid beta 38 level in CSF at 10 mg/kg, po at 4 hrs by ELISA relative to control; type: functional
In short: as §3

[8] = Drug uptake in CD1 mouse brain at 10 mg/kg, po at 4 hrs by LC-MS/MS analysis; type: ADME, organism-based; set-up: dose 10 mg/kg, route oral; settings: read-out: Drug uptake
In short: (§4)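 Overnight-fasted male CD1 mice received one oral dose (10 or 30 mg/kg) in 20% Captisol. After sacrifice, the left brain hemisphere was stored at −18 °C. Compound level was quantified by a qualified LC-MS/MS method, alongside EDTA plasma spun at 1900g, 4 °C. n = 4 per time point.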

[9] = Plasma concentration in beagle dog at 20 mg/kg, po at 8 hrs; type: ADME, organism-based, Canis lupus familiaris; set-up: dose 20 mg/kg, route oral
Mus musculus [10] = test: Antialzheimer activity in CD1 mouse assessed as amyloid beta 38 level in brain at 10 mg/kg, po at 24 hrs by ELISA relative to control; type: functional
In short: (§5)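 Male CD1 SPF mice, fasted overnight, got a single oral dose of 10 or 30 mg/kg. At each time point the right brain hemisphere was homogenized in 0.4% DEA/50 mM NaCl with protease inhibitors and spun at 221300g for 50 min. The supernatant was neutralized with Tris-HCl pH 6.8. Aβ38 or Aβ42 was read by sandwich ELISA with a fluorogenic peroxidase substrate (ex 320/em 420 nm). Results are mean % change versus T = 0 h, n = 4.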

[11] = Drug metabolism in human liver microsomes at 1 uM after 15 mins by ion-trap mass spectrophotometry; type: ADME, Microsome; settings: read-out: Drug metabolism
[12] = Plasma concentration in CD1 mouse at 10 mg/kg, po at 8 hrs by LC-MS/MS analysis; type: ADME, organism-based; set-up: dose 10 mg/kg, route oral
In short: as §2

Mus musculus [13] = test: Inhibition of gamma-secretase in CD1 mouse assessed as total amyloid beta level in brain at 10 mg/kg, po at 24 hrs by ELISA relative to control; type: functional; set-up: scale not given: the % may be the effect or the level left
In short: as §1

Rattus norvegicus [14] = test: Antialzheimer activity in Sprague-Dawley rat assessed as amyloid beta 37 level in brain at 10 mg/kg, po at 4 hrs by ELISA relative to control; type: functional
In short: as §3

Rattus norvegicus [15] = test: Antialzheimer activity in Sprague-Dawley rat assessed as amyloid beta 42 level in brain at 10 mg/kg, po at 2 hrs by ELISA relative to control; type: functional
In short: as §3

[16] = target: Gamma-secretase (Homo sapiens) (UniProt Q96BI3+Q9NZ42+Q8WW43+P49768+Q92542+P49810); test: Inhibition of gamma-secretase in human SK-N-BE(2) cells expressing wild type APP 695 assessed as reduction in total amyloid beta level up to 10 uM after overnight incubation by sandwich immunoassay; type: cell-based
In short: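 SK-N-BE(2) cells with wild-type APP695 were plated at 10⁴ cells/well in supplemented Ultraculture with test compound at several concentrations. They were incubated overnight at 37 °C, 5% CO₂. Supernatant Aβtotal was measured by AlphaLisa sandwich immunoassay (JRF/AβN/25 capture, biotinylated 4G8). Data are % of the maximum Aβtotal seen without compound.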

[17] = Fraction unbound in mouse plasma; type: ADME, cell-free
Rattus norvegicus [18] = test: Antialzheimer activity in Sprague-Dawley rat assessed as amyloid beta 40 level in CSF at 10 mg/kg, po at 25 hrs by ELISA relative to control; type: functional
In short: as §3

Rattus norvegicus [19] = test: Antialzheimer activity in Sprague-Dawley rat assessed as amyloid beta 38 level in brain at 10 mg/kg, po at 25 hrs by ELISA relative to control; type: functional
In short: as §3

[20] = Drug uptake in CD1 mouse brain at 30 mg/kg, po at 24 hrs by LC-MS/MS analysis; type: ADME, organism-based; set-up: dose 30 mg/kg, route oral; settings: read-out: Drug uptake
In short: as §4

Rattus norvegicus [21] = test: Antialzheimer activity in Sprague-Dawley rat assessed as amyloid beta 40 level in CSF at 10 mg/kg, po at 2 hrs by ELISA relative to control; type: functional
In short: as §3

Mus musculus [22] = test: Antialzheimer activity in CD1 mouse assessed as amyloid beta 38 level in brain at 30 mg/kg, po at 4 hrs by ELISA relative to control; type: functional
In short: as §5

COc1nc(Nc2cccc3c2nc(-c2ccc(F)cc2)n3C)ccc1-n1cnc(C)c1
Activity (Canis familiaris): 134% | Drug uptake (Brain): BLD | Activity (Mus musculus [1]): 98% | Papp B→A (MDR1): 4 ×10⁻⁶ cm/s | Activity (Mus musculus [2]): 101% | concentration at 24 h [3]: 4 nM | metabolised at 0.25 h, 1 µM [4]: 16% | concentration at 24 h [5]: 310 nM | Activity (Rattus norvegicus [6]): 57% | Activity (Rattus norvegicus [7]): 179% | concentration at 4 h [8]: 2800 nM | concentration at 8 h [9]: 1700 nM | Activity (Mus musculus [10]): 83% | metabolised at 0.25 h, 1 µM [11]: 6% | concentration at 8 h [12]: 2700 nM | Activity (Mus musculus [13]): 94% | Activity (Rattus norvegicus [14]): 506% | Activity (Rattus norvegicus [15]): 75% | inhibition [16]: inactive | fraction unbound [17]: 0.0004 | Activity (Rattus norvegicus [18]): 83% | Activity (Rattus norvegicus [19]): 105% | concentration at 24 h [20]: 440 nM | Activity (Rattus norvegicus [21]): 60% | Activity (Mus musculus [22]): 165%
